Screens (PubChem BioAssay)
Most compounds without a hit are left out; they make up all but 2.5% or so of the library.
SENP7 block: inhibitors of human SENP7 protease; Q9BQF6; recombinant SENP7, Z-RLRGG-aminoluciferin luminescence, 40 min; inhibition, % at 5 µM; actives 1.5% (n = 330,000); AID 434973;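 active means inhibition above about 50% at the single test dose, limit read from the data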;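 further: plate controls were DMSO with enzyme for no effect and no enzyme buffer wells for full effect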
SENP6 block: SENP6 protease inhibition. Q9GZR1. Recombinant SENP6 catalytic domain, aminoluciferin luminescence. inhibition, % at 10 µM. actives 1.8% (n = 330,000). AID 2599;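 active means inhibition above about 50% at the single tested dose, limit read from the data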;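 further: plate controls were DMSO wells with enzyme for no effect and DMSO wells lacking enzyme for full effect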
Target sequence (Q9GZR1 628-1112 limits assumed): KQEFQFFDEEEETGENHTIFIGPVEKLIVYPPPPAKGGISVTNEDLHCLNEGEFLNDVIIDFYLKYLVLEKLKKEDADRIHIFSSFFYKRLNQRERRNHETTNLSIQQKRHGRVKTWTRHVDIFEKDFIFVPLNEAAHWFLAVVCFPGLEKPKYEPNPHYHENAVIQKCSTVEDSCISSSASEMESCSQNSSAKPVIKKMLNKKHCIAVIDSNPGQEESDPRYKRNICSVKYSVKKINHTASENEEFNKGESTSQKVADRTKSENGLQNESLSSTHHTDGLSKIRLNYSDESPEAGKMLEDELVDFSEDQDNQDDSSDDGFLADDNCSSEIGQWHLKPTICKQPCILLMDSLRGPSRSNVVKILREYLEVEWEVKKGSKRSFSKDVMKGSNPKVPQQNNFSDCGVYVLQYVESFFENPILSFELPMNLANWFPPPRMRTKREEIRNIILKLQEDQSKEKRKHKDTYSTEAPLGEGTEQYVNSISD
SENP1 inh: blocks the human SENP1 SUMO protease catalytic domain; Q9P0U3; actives 0.21% (n = 360,000); AID 624204; inhibition, % at 10 µM; recombinant SENP1 catalytic domain, CyPet-SUMO1-YPet FRET cleavage;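 active means inhibition at least 30% at 10 µM, raw YFP signal under a set limit, fluorescence ratio 0.5 to 1.5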;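 further: 0% = enzyme with DMSO and 100% = no enzyme wells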
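system = hSENP1 catalytic domain, recombinant | reagent = SFCypet-SUMO1-SFYpet substrate at 25 nM | doses = one dose per compound, 10 µM, 0.5% DMSO | incubation = enzyme reaction for 50 min at room temperature, dark | measured by = FRET, CFP and YFP emission | controls = no-enzyme low, enzyme-DMSO high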
SENP8 block-1: SENP8 protease inhibition. Q96LD8. purified SENP8, Z-RLRGG-aminoluciferin cleavage, luminescence. inhibition, % at 10 µM. actives 1.2% (n = 330,000). AID 2540; in the data active means inhibition above about 50%
SENP8 block-2: blocks human SENP8 cleavage of Nedd8 substrate. recombinant SENP8, Nedd8 substrate fluorescence. actives 0.64% (n = 360,000). Q96LD8. AID 602440. inhibition, % at 20 µM; in the data active means inhibition mostly above about 40%, no sharp cut-off; inactive means mostly below about 27%
SENP8 conf: human SENP8 inhibition, confirmed. shares compounds with SENP7 block. Recombinant SENP8, Z-RLRGG-aminoluciferin luminescence, 60 min. inhibition, % at 12.5 µM. actives 40% (n = 6,200);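 active means mean inhibition across replicates above about 50%, limit read from the data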
SENP6 conf: confirmation of human SENP6 protease inhibitors; inhibition, % at 12.5 µM; recombinant SENP6, Z-RLRGG-aminoluciferin luminescence; actives 58% (n = 6,200); shares compounds with SENP7 block; AID 488915
SENP7 conf: confirmation of human SENP7 protease inhibitors; shares compounds with SENP7 block; recombinant SENP7, Z-RLRGG-aminoluciferin luminescence, 40 min; inhibition, % at 12.5 µM; actives 69% (n = 6,200)
Casp3 SENP sel: inhibits human caspase-3 in SENP selectivity test; shares compounds with SENP7 block; purified caspase-3, Z-DEVD-aminoluciferin luminescence, 60 min; inhibition, % at 12.5 µM; actives 60% (n = 6,200);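 active means mean inhibition above about 50%, limit read from the data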;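 further: plate controls were enzyme with DMSO for no effect and wells without caspase-3 for full effect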
Luc interf: interferes with luciferase luminescence in SENP counter-screen | shares compounds with SENP7 block | Pre-incubated SENP8/Z-RLRGG-aminoluciferin, luciferase luminescence interference | inhibition, % at 12.5 µM | actives 39% (n = 6,200);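 active means mean inhibition above about 50% when retested at one dose, limit read from the data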;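 further: plate controls were DMSO wells with completed reaction for no effect and substrate without enzyme for full effect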
* hit, by the source's call; i = inactive; / = no result shown.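 How the source made its calls, unless noted: active means mean inhibition above about 50% in the one-dose retest (limit read from the data); inactive means the rest.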

SMILES	SENP7 block	SENP6 block	SENP1 inh	SENP8 block-1	SENP8 block-2	SENP8 conf	SENP6 conf	SENP7 conf	Casp3 SENP sel	Luc interf
Cc1cc(=O)[nH]c(N=N/C(=N/Nc2ccc(O)cc2)c2ccccc2)n1	17	61*	48*	38	11	17	15	14	46	8
C[C@H]1c2cccc(O)c2C(O)=C2C(=O)C3(O)C(O)=C(C(N)=O)C(=O)[C@@H](N(C)C)[C@@H]3[C@@H](O)[C@@H]21 (stereo partly drawn)	10	-2	7	3	1	/	/	/	/	/
C/C(=N\NC(=O)c1cccc(Br)c1)c1ccccn1	-2	-14	1	-4	19	/	/	/	/	/
O=C(Nc1ccc(Br)cc1)c1ccc2c(c1)OCO2	52*	34	1	6	-1	12	19	70*	47	2
O=C(O)CCN1C(=O)/C(=C\c2cccc(Oc3ccccc3)c2)SC1=S	62*	97*	2	96*	25	2	101*	104*	32	90*
O=C1CC(=O)N(c2ccccc2)c2ccccc21	1	2	0	1	10	/	/	/	/	/
O=c1oc(-c2cc3ccccc3o2)nc2sc3c(c12)CCCC3	-7	-23	-21	0	-123	/	/	/	/	/
Cc1ccccc1NC(=O)c1nnn(-c2ccc3c(c2)OCCO3)c1N	23	32	0	17	8	/	/	/	/	/
O=C(Nc1ccc2c(c1)OCCO2)C(c1cc2ccccc2o1)N1CCN(C/C=C/c2ccccc2)CC1 (stereo not drawn)	/	/	1	/	16	/	/	/	/	/
CCCC(=O)Nc1ccc(C#Cc2ccccc2)cc1	51*	45	-4	6	11	2	13	19	13	2
CC1CCN(C2=C(NS(=O)(=O)c3ccc(Cl)cc3)C(=O)c3ccccc3C2=O)CC1	14	63*	1	5	33	4	6	6	10	0
Cn1c(CNc2ccccc2O)nc2ccccc21	28	10	2	-7	13	/	/	/	/	/
O=C(Nc1ccc(Cl)c(Cl)c1)c1ccc2c(c1)OCO2	72*	80*	0	77*	17	19	77*	96*	65*	9
Cn1c(SCc2ccccc2F)nc2cccnc21	48	60*	3	25	10	54*	51*	81*	64*	57*
CCn1ccc(C(=O)Nc2ccc(N(C)C(C)=O)cc2)n1	-2	8	3	-6	28	/	/	/	/	/
O=C1/C(=C\c2ccc3ccccc3c2)CCCc2ccccc21	31	-15	-1	22	19	/	/	/	/	/
COc1ccc(-c2nnc(-c3ccccc3)o2)cc1OC	64*	58*	0	35	-304	50	50	84*	76*	68*
COc1ccc(/C=C/C2=NN(C)C(=O)CC2)cc1	83*	78*	0	69*	-2	81*	80*	94*	93*	80*
Cc1occc1C(=O)Nc1ccc2c(c1)OCCO2	84*	89*	-2	73*	8	11	78*	95*	90*	76*
CCN(CC1CCCO1)C(=O)CCc1nnc(CCc2ccccc2)o1 (stereo not drawn)	/	/	2	/	12	/	/	/	/	/
Cn1c(=O)c2sccc2n2c(CCCC(=O)NC3CCN(Cc4ccccc4)CC3)nnc12	21	-1	2	-8	11	/	/	/	/	/
O=C1NC(Cc2ccccc2)c2nc3ccc(F)cc3c(=O)n2-c2cc3ccccc3cc21 (stereo not drawn)	/	/	-1	/	4	/	/	/	/	/
O=C(O)c1ccc(/C=N/Nc2ccc(Cl)nn2)cc1	76*	72*	1	65*	17	19	26	20	81*	10
CCOC(=O)C1=CCC(c2ccc(C#N)cc2)N(S(=O)(=O)c2ccc(C)cc2)C1 (stereo not drawn)	/	/	-7	/	10	/	/	/	/	/
O=c1oc2ccccc2cc1-c1nc2ccccc2o1	85*	90*	-64	72*	-293	54*	86*	98*	94*	28
SMILES	SENP7 block	SENP6 block	SENP1 inh	SENP8 block-1	SENP8 block-2	SENP8 conf	SENP6 conf	SENP7 conf	Casp3 SENP sel	Luc interf
CN(C)/C=N/c1sc2c(c1C#N)CCC2	-11	-23	1	-11	17	/	/	/	/	/
CCOC(=O)NNc1ccc2nonc2c1[N+](=O)[O-]	12	64*	/	61*	/	66*	80*	42	30	6
Clc1ccccc1N/N=C/c1ccc2c(c1)OCO2	74*	96*	-3	89*	0	98*	99*	102*	91*	89*
Nc1c(-c2ccccc2)cnn1-c1ccc(C(=O)O)cc1	53*	-1	1	27	5	45	41	76*	66*	60*
Nc1ccc(N=Nc2ccccc2)cc1[N+](=O)[O-]	/	/	3	/	26	/	/	/	/	/
NC(=O)c1ccsc1NC(=O)c1ccc([N+](=O)[O-])o1	-17	-4	-5	-24	-30	/	/	/	/	/
COCC(C)NC(=O)c1nn(Cc2ccccc2)c(=O)c2ccccc12 (stereo not drawn)	5	61*	-1	0	8	-6	-6	2	11	6
S=c1[nH]nc(-c2n[nH]c3c2CCC3)n1/N=C/C=C/c1ccccc1	-2	-5	1	-1	22	/	/	/	/	/
O=C(Nc1cccc2cccnc12)c1ccc2c(c1)OCCO2	32	49	-3	9	-3	/	/	/	/	/
COc1ccccc1NS(=O)(=O)c1cccc(C(=O)NNC(=O)C(C)NC(=O)c2ccco2)c1 (stereo not drawn)	4	-15	3	-2	2	/	/	/	/	/
COc1ccc(NC(=O)c2ccc(-c3ccc([N+](=O)[O-])cc3)o2)cc1	-9	-18	2	-4	17	/	/	/	/	/
COc1ccc(C(=O)Nc2ccc([N+](=O)[O-])cn2)cc1OC	2	-2	0	-10	13	/	/	/	/	/
Cc1nc2oc3ccc(Cl)cc3c(=O)c2cc1C(=O)O	79*	79*	-7	70*	-114	82*	81*	96*	94*	76*
Cc1ccc(C(=O)O/N=C(\N)c2ccccn2)c(Cl)c1	99*	96*	4	96*	8	98*	99*	102*	98*	98*
Cc1nnc(SCC(=O)NNC(=O)c2ccc(F)cc2)n1Cc1ccccc1	-2	2	0	10	2	/	/	/	/	/
